Laboratory results taken from ChEMBL document CHEMBL3808291, “Bifunctional Peptide-Based Opioid Agonist-Nociceptin Antagonist Ligands for Dual Treatment of Acute and Neuropathic Pain” (J Med Chem, 2016).
Active and inactive are the calls of the source. Numbered stars: 1 amine (or outer) side, 2 acyl side, 3 side chain; on linkers, the order of the positions; unused ones are H or OH. Square brackets hold non-standard residues; d marks the D form. Peptide text beside a SMILES is read from it. X1 = O=C1[C@@H](N[*:1])Cc2ccccc2CN1CCC(=O)[*:2]; Phe(4-F) = N[C@@H](Cc1ccc(F)cc1)C(=O)O; Dmt = Cc1cc(O)cc(C)c1C[C@H](N)C(=O)O

How the values were obtained:
[1] = tested on: Mus musculus; assay: Antihyperalgesic activity in albino Swiss CD1 IGS mouse model of streptozocin-induced type1 diabetic neuropathic pain assessed as increase in paw withdrawal latency at 0.005 nmol, it administered on day 10 after STZ injection measured at 180 mins post dose by […]; type: functional, organism-based
How it was run: (§1)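 Male CD-1 mice (30–35 g). CCI: sciatic constriction injury, tested on days 7–16 after surgery. STZ diabetes: single ip streptozocin 200 mg/kg; mice with glucose >300 mg/dL included, tested on day 10. Drug in water for injection, given it (5 µL, L5–L6 lumbar puncture) to conscious mice. von Frey (cutoff 6 g) or cold plate (2 °C, 30 s cutoff, paw lift) at 30, 90, 180 min; 6–8 mice/group.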

[2] = species: Mus musculus; assay: Neurotoxicity in albino Swiss CD1 IGS mouse assessed as motor impairment at 0.5 nmol, it measured after 15 to 120 mins post dose by rotarod test; type: toxicity, organism-based; details: in vivo, icv_or_intrathecal
How it was run: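 CD-1 mice given intrathecal compound (5 µL, L5–L6), tested at 15 and 120 min on accelerating rotarod, 2 to 40 rpm over 300 s cutoff, after three training sessions.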

[3] = tested on: Mus musculus; assay: Antiallodynic activity in albino Swiss CD1 IGS mouse model of streptozocin-induced type1 diabetic neuropathic pain assessed as increase in mechanical threshold for paw withdrawal at 0.005 nmol, it administered on day 10 after STZ injection measured at 180 mins post dose by Von Frey test; type: functional, organism-based; how it was run: as §1
[4] = tested on: Mus musculus; assay: Antiallodynic activity in albino Swiss CD1 IGS mouse model of streptozocin-induced type1 diabetic neuropathic pain assessed as increase in mechanical threshold for paw withdrawal at 0.005 nmol, it administered on day 10 after STZ injection measured at 30 mins post dose by Von Frey test; type: functional, organism-based; how it was run: as §1
[5] = molecular target: T1, Nociceptin receptor (Homo sapiens, UniProt P41146); assay: Agonist activity at human nociceptin receptor expressed in CHO cell membrane incubated for 60 mins by [35S]GTPgammaS binding assay relative to control; type: functional, cell membranes
T1 sequence (P41146 whole entry): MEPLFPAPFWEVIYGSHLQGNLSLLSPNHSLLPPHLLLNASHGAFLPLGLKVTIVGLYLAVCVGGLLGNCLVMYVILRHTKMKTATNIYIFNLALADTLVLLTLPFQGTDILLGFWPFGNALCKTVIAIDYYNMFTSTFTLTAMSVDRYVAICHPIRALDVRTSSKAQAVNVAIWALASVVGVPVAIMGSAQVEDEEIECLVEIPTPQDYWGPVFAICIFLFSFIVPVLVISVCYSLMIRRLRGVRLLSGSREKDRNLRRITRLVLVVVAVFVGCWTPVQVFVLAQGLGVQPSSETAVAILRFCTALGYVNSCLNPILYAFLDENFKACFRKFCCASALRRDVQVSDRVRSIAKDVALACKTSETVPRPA

[6] = tested on: Mus musculus; assay: Antiallodynic activity in albino Swiss CD1 IGS mouse model of streptozocin-induced type1 diabetic neuropathic pain assessed as increase in mechanical threshold for paw withdrawal at 0.008 nmol, it administered on day 10 after STZ injection measured at 180 mins post dose by Von Frey test; type: functional, organism-based
How it was run: (§2)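 Male Albino Swiss CD-1 mice made diabetic by single ip streptozocin 200 mg/kg; glucose >300 mg/dL required; tested day 10. Compound in water for injection, 5 µL intrathecal at L5–L6; von Frey or cold plate (2 °C, 30 s cutoff) at 30, 90, 180 min; 6–8 mice per group.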

[7] = tested on: Mus musculus; assay: Antihyperalgesic activity in albino Swiss CD1 IGS mouse model of streptozocin-induced type1 diabetic neuropathic pain assessed as increase in paw withdrawal latency at 0.008 nmol, it administered on day 10 after STZ injection measured at 180 mins post dose by […]; type: functional, organism-based; how it was run: as §2
[8] = tested on: Mus musculus; assay: Antiallodynic activity in albino Swiss CD1 IGS mouse model of streptozocin-induced type1 diabetic neuropathic pain assessed as increase in mechanical threshold for paw withdrawal at 0.008 nmol, it administered on day 10 after STZ injection measured at 30 mins post dose by Von Frey test; type: functional, organism-based; how it was run: as §2
[9] = molecular target: T1, Nociceptin receptor; assay: Antagonist activity at human nociceptin receptor expressed in HEK293 cells assessed as inhibition of OFQ/nociceptin-induced suppression of cAMP accumulation up to 20 uM preincubated for 15 mins followed by OFQ/nociceptin addition by luciferase reporter gene assay; type: functional, cell-based
[10] = molecular target: T1, Nociceptin receptor; assay: Partial agonist activity at human nociceptin receptor expressed in HEK293 cells assessed as inhibition of forskolin-stimulated cAMP production preincubated for 15 mins followed by forskolin addition measured for 90 mins by luciferase reporter gene assay relative to nociceptin; type: functional, cell-based
How it was run: (§3)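 HEK293 cells stably expressing human NOP and GloSensor, in Hepes buffer pH 7.4 with 1 mM d-luciferin, pre-equilibrated 2 h at 25 °C. Compound at various concentrations added 15 min before forskolin (0.5 µM final); luminescence read kinetically for 90 min at 25 °C with 0.5 mM IBMX. At least two experiments in duplicate.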

[11] = tested on: Mus musculus; assay: Antiallodynic activity in albino Swiss CD1 IGS mouse model of streptozocin-induced type1 diabetic neuropathic pain assessed as increase in mechanical threshold for paw withdrawal at 0.007 nmol, it administered on day 10 after STZ injection measured at 30 mins post dose by Von Frey test; type: functional, organism-based; how it was run: as §2
[12] = tested on: Mus musculus; assay: Neurotoxicity in intrathecally dosed albino Swiss CD1 IGS mouse assessed as motor impairment measured after 15 to 120 mins post dose by rotarod test; type: toxicity, organism-based; details: in vivo, icv_or_intrathecal
How it was run: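 Intrathecal dosing (water for injection, 5 µL) to male CD-1 mice. After three training sessions, mice placed on accelerating rod (2 to 40 rpm over 300 s cutoff); tested 15 and 120 min after injection.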

[13] = molecular target: T1, Nociceptin receptor; assay: Agonist activity at human nociceptin receptor expressed in HEK293 cells assessed as inhibition of forskolin-stimulated cAMP production up to 10 uM preincubated for 15 mins followed by forskolin addition measured for 90 mins by luciferase reporter gene assay; type: functional, cell-based; how it was run: as §3
[14] = tested on: Mus musculus; assay: Antiallodynic activity in albino Swiss CD1 IGS mouse model of streptozocin-induced type1 diabetic neuropathic pain assessed as increase in mechanical threshold for paw withdrawal at 0.007 nmol, it administered on day 10 after STZ injection measured at 180 mins post dose by Von Frey test; type: functional, organism-based; how it was run: as §2
[15] = tested on: Mus musculus; assay: Antihyperalgesic activity in albino Swiss CD1 IGS mouse model of streptozocin-induced type1 diabetic neuropathic pain assessed as increase in paw withdrawal latency at 0.007 nmol, it administered on day 10 after STZ injection measured at 180 mins post dose by […]; type: functional, organism-based; how it was run: as §2
[16] = tested on: Mus musculus; assay: Antihyperalgesic activity in intrathecally dosed albino Swiss CD1 IGS mouse model of chronic constriction injury-induced neuropathic pain assessed as increase in paw withdrawal latency administered on day 7 to 16 after CCI surgery measured 30 mins post dose by cold plate test; type: functional
How it was run: (§4)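 Male Albino Swiss CD-1 mice (30–35 g), sciatic chronic constriction injury under chloral hydrate; tested days 7–16 post-surgery. Compound in water for injection, 5 µL intrathecal by lumbar puncture L5–L6 in awake mice.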

[17] = tested on: Mus musculus; assay: (§5) Antiallodynic activity in intrathecally dosed albino Swiss CD1 IGS mouse model of chronic constriction injury-induced neuropathic pain assessed as increase in mechanical threshold for paw withdrawal administered on day 7 to 16 after CCI surgery measured 30 mins post dose by Von Frey test; type: functional; how it was run: as §4
[18] = molecular target: T1, Nociceptin receptor; assay: Displacement of [3H]OFQ/nociceptin from human nociceptin receptor expressed in HEK293 cell membrane incubated for 1 hr by TopCount scintillation counting method; type: cell membranes
[19] = tested on: Mus musculus; assay: as §5, with “in” for “in intrathecally dosed”, “withdrawal at >10 ug, it” for “withdrawal”, “test relative to control” for “test”; type: functional
[20] = tested on: Mus musculus; assay: Antinociceptive activity in C57BL6 mouse model of acute pain assessed as increase in withdrawal latency from radiant heat source at >10 ug, iv measured after 5 to 120 mins by tail flick assay relative to control; type: functional
[21] = tested on: Mus musculus; assay: as §5, with “in” for “in intrathecally dosed”, “withdrawal at 10 ug, it” for “withdrawal”, “test relative to control” for “test”; type: functional
[22] = tested on: Mus musculus; assay: Antinociceptive activity in iv dosed C57BL6 mouse model of acute pain assessed as increase in withdrawal latency from radiant heat source measured after 5 to 120 mins by tail flick assay; type: functional, organism-based
How it was run: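 Male C57BL6 mice (20–25 g), restrained; compound or saline control injected intravenously into tail vein. Radiant heat light beam applied to ventral tail; latency to withdrawal or tail shake recorded at baseline and 5, 15, 30, 60, 120 min post-injection. Latencies normalized as %MPE (mean ± SEM); groups of 8–10 mice.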

[23] = tested on: Mus musculus; assay: Antinociceptive activity in C57BL6 mouse model of acute pain assessed as increase in withdrawal latency from radiant heat source at 390 nmol/kg, iv measured after 60 mins by tail flick assay; type: functional, organism-based
How it was run: (§6)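 Male C57BL6 mice (20–25 g); compound or saline given iv into tail vein (po also tested). Radiant heat on ventral tail, latency to withdrawal/shaking recorded at baseline and 5, 15, 30, 60, 120 min (later points also reported); normalized as %MPE; 8–10 mice per group.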

[24] = tested on: Mus musculus; assay: Antihyperalgesic activity in albino Swiss CD1 IGS mouse model of chronic constriction injury-induced neuropathic pain assessed as increase in paw withdrawal latency at 10 ug, it administered on day 7 to 16 after CCI surgery measured 30 mins post dose by cold plate test relative to control; type: functional
[25] = tested on: Mus musculus; assay: Antihyperalgesic activity in albino Swiss CD1 IGS mouse model of chronic constriction injury-induced neuropathic pain assessed as increase in paw withdrawal latency at >10 ug, it administered on day 7 to 16 after CCI surgery measured 30 mins post dose by cold plate test relative to control; type: functional
[26] = tested on: Mus musculus; assay: Antinociceptive activity in C57BL6 mouse model of acute pain assessed as increase in withdrawal latency from radiant heat source at 10 ug, iv measured after 5 to 120 mins by tail flick assay relative to control; type: functional
[27] = tested on: Mus musculus; assay: Antinociceptive activity in C57BL6 mouse model of acute pain assessed as increase in withdrawal latency from radiant heat source at 390 nmol/kg, iv measured after 15 to 30 mins by tail flick assay; type: functional, organism-based; how it was run: as §6

Cc1cc(O)cc(C)c1C[C@H](N)C(=O)N[C@H](CCCNC(=N)N)C(=O)N[C@H]1Cc2ccccc2CN(CCC(=O)N[C@@H](CCCNC(=N)N)C(=O)N[C@@H](Cc2ccc(O)cc2)C(=O)N[C@@H](Cc2ccc(F)cc2)C(=O)N[C@@H](CCCNC(=N)N)C(=O)N[C@@H](Cc2c[nH]c3ccccc23)C(=O)N[C@@H](CCCNC(=N)N)C(N)=O)C1=O (H-[Dmt][dR][X1]RY[Phe(4-F)]RWR-NH2)
Activity [1]: inactive
Activity [2]: Toxic
Activity [3]: inactive
Activity [4]: Active

CC(=O)N[C@@H](CCCNC(=N)N)C(=O)N[C@@H](Cc1ccc(O)cc1)C(=O)N[C@@H](Cc1ccc(F)cc1)C(=O)N[C@@H](CCCNC(=N)N)C(=O)N[C@@H](Cc1c[nH]c2ccccc12)C(=O)N[C@@H](CCCNC(=N)N)C(N)=O (Ac-RY[Phe(4-F)]RWR-NH2)
Activity [5]: 70%

CC[C@H](C)[C@@H](NC(=O)[C@H](CCCNC(=N)N)NC(=O)[C@H](Cc1ccc(O)cc1)NC(=O)[C@H](Cc1ccc(O)cc1)NC(=O)[C@H](CCCNC(=N)N)NC(C)=O)C(=O)N[C@@H](CCCCN)C(N)=O
Activity [6]: inactive
Activity [7]: inactive
Activity [8]: Active
inhibition [9]: inactive
inhibition [10]: 70%

CC[C@H](C)[C@H](NC(=O)[C@H](CCCNC(=N)N)NC(=O)[C@H](Cc1ccc(O)cc1)NC(=O)[C@H](Cc1ccc(O)cc1)NC(=O)[C@@H](N)CCCNC(=N)N)C(=O)N[C@@H](CCCCN)C(N)=O
Activity [11]: Active
Activity [12]: Non-toxic
inhibition [9]: inactive
Activity [13]: inactive
Activity [14]: inactive
Activity [15]: inactive

Cc1cc(O)cc(C)c1C[C@H](N)C(=O)N[C@H](CCCNC(=N)N)C(=O)N[C@H]1Cc2ccccc2CN(CCC(=O)N[C@@H](CCCNC(=N)N)C(=O)N[C@@H](Cc2ccc(O)cc2)C(=O)N[C@@H](Cc2ccc(O)cc2)C(=O)N[C@@H](CCCNC(=N)N)C(=O)N[C@@H](Cc2c[nH]c3ccccc23)C(=O)N[C@@H](CCCNC(=N)N)C(N)=O)C1=O (H-[Dmt][dR][X1]RYYRWR-NH2)
ED50 [16]: 0.002 nmol
Activity [1]: inactive
ED50 [17]: 0.0009 nmol
Activity [12]: Non-toxic
Activity [3]: inactive
Activity [4]: Active
Ki [18]: 47 nM

CN1CC[C@]23c4c5ccc(O)c4O[C@H]2[C@@H](O)C=C[C@H]3[C@H]1C5 [MORPHINE]
ED50 [16]: 7.46 nmol
MPE [19]: 50%
MPE [20]: 100%
MPE [21]: 36.5%
Activity [22]: Dose-dependent effect
Activity [23]: inactive
ED50 [17]: 7 nmol
MPE [24]: 30.15%
MPE [25]: 50%
MPE [26]: 63.8%
Activity [27]: Active

Cc1cc(O)cc(C)c1C[C@H](NC(=O)[C@H](Cc1ccc(O)cc1)NC(=O)[C@H](CCCNC(=N)N)NC(=O)CCN1Cc2ccccc2C[C@H](NC(=O)[C@@H](CCCNC(=N)N)NC(=O)[C@@H](N)Cc2c(C)cc(O)cc2C)C1=O)C(=O)N[C@@H](CCCNC(=N)N)C(=O)N[C@@H](Cc1c[nH]c2ccccc12)C(=O)N[C@@H](CCCNC(=N)N)C(N)=O (H-[Dmt][dR][X1]RY[Dmt]RWR-NH2)
ED50 [16]: 0.005 nmol
Activity [1]: inactive
ED50 [17]: 0.0009 nmol
Activity [12]: Non-toxic
Activity [3]: inactive
Activity [4]: Active
